Test results taken from ChEMBL document CHEMBL1926567, “Triterpenoids as inhibitors of erythrocytic and liver stages of Plasmodium infections” (Bioorg Med Chem, 2011).
Calls of active or inactive are those of the source. The rule behind the calls is not given here.

Key:
Plasmodium falciparum [1] = assay: Antimalarial activity against chloroquine-sensitive Plasmodium falciparum 3D7 infected in erythrocytes after 48 hrs by SYBR green 1-based fluorescence assay; format: functional, organism-based; conditions: 3D7, 48 h
Procedure, shortened: (§1)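 P. falciparum (3D7 or Dd2) grown in fresh human erythrocytes in RPMI 1640 with 25 mM HEPES, 6.8 mM hypoxanthine and 10% AlbuMAX II, at 37 °C under 5% O2, 3–5% CO2 and N2. Ring-stage cultures at 1% parasitaemia and 2% haematocrit were exposed in duplicate to 0.156–100 µg/mL (from DMSO stocks) for 48 h at 37 °C. SYBR Green I lysis buffer was then added for 1 h in the dark; fluorescence read at ex 485/em 535 nm. IC50 is the mean of three independent experiments.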

[2] = Selectivity index, ratio of IC50 for human MCF7 cells to IC50 for chloroquine-resistant Plasmodium falciparum Dd2; format: toxicity, cell-based; conditions: read-out: Ratio IC50
Procedure, shortened: (§2)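 MCF-7 cells were grown in RPMI 1640 with 10% heat-inactivated horse serum and 2 mM L-glutamine. Cells (2×10^4 per well) were exposed to increasing compound concentrations for 24 h at 37 °C, then given MTT for 4 h and SDS overnight; OD read at 550 nm (ref 630 nm). Growth-inhibition IC50 from three experiments.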

[3] = Selectivity index, ratio of IC50 for human MCF7 cells to IC50 for chloroquine-sensitive Plasmodium falciparum 3D7; format: toxicity, cell-based; conditions: read-out: Ratio IC50; procedure, shortened: as §2
MCF7 = assay: Cytotoxicity against human MCF7 cells after 24 hrs by MTT assay; format: cell-based; conditions: MCF7, 24 h
Procedure, shortened: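 MCF-7 cells grown in RPMI 1640 with 10% heat-inactivated horse serum and 2 mM L-glutamine at 37 °C, 5% CO2. 2×10^4 cells/well exposed to increasing compound concentrations for 24 h. MTT added for 4 h, then 10% SDS overnight; OD at 550 nm (reference 630 nm). Percent growth inhibition calculated relative to cell and medium controls; IC50 given as mean ± SD of three experiments.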

Plasmodium berghei [4] = assay: Antimalarial activity against liver stage of transgenic Plasmodium berghei expressing PbGFP-Luc-con infected in human HuH7 cells at 1 to 15 uM after 48 hrs by bioluminescence method; format: functional, organism-based; conditions: Huh-7
Procedure, shortened: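 Huh-7 human hepatoma cells (12×10^3/well) seeded the day before; compounds at 1, 5 and 15 uM added 1 h before sporozoites of luciferase-expressing P. berghei PbGFP-Luc_con, freshly dissected from infected female Anopheles stephensi salivary glands. Plates centrifuged 1700g for 5 min after sporozoite addition. Luminescence read 48 h post-infection versus DMSO controls. Primaquine positive control; three independent measurements.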

Plasmodium falciparum [5] = assay: Antimalarial activity against chloroquine-resistant Plasmodium falciparum Dd2 infected in erythrocytes after 48 hrs by SYBR green 1-based fluorescence assay; format: functional, organism-based; conditions: Dd2, 48 h; procedure, shortened: as §1
Plasmodium berghei [6] = assay: Antimalarial activity against transgenic Plasmodium berghei expressing PbGFP-Luc-con infected in human HuH7 cells assessed as reduction of intracellular liver stage development at 15 uM by luciferase based assay; format: functional, organism-based; conditions: Huh-7
Hepatocyte = assay: Cytotoxicity against mouse primary hepatocytes at 15 uM after 24 hrs by alamar blue fluorescence assay; format: cell-based
Procedure, shortened: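 Mouse primary hepatocytes incubated with compounds for 24 h, then with AlamarBlue-containing medium for 1 h before fluorescence reading. Signal normalized to cells treated with 500 μM H2O2 as positive control and compared with a DMSO control at the amount present in the highest drug concentration.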

Plasmodium berghei [7] = assay: Antimalarial activity against transgenic Plasmodium berghei expressing PbGFP-Luc-con infected in human HuH7 cells assessed as reduction of parasite invasion at 15 uM by luciferase based assay; format: functional, organism-based; conditions: Huh-7
Huh-7 = assay: Cytotoxicity against human HuH7 cells at 15 uM by alamar blue fluorescence assay; format: cell-based; conditions: huh-7, 15 µM
Procedure, shortened: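 Huh-7 cells cultured in RPMI 1640 with 10% FCS and 10 mM HEPES pH 7 at 37 °C, 5% CO2. Cells seeded the day before, exposed to compounds (1, 5, 15 uM) and infected in parallel with the liver-stage assay. Viability read as AlamarBlue fluorescence (cell confluency), compared with DMSO controls; three independent measurements.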

Plasmodium berghei [8] = assay: Antimalarial activity against transgenic Plasmodium berghei expressing PbGFP-Luc-con infected in human HuH7 cells assessed as reduction of parasite motility at 15 uM by luciferase based assay; format: functional, organism-based; conditions: Huh-7
Plasmodium falciparum [9] = assay: Ratio of balsaminol-F IC50 to compound IC50 for chloroquine-resistant Plasmodium falciparum Dd2; format: functional
Plasmodium falciparum [10] = assay: Ratio of balsaminol-F IC50 to compound IC50 for chloroquine-sensitive Plasmodium falciparum 3D7; format: functional

SMILES	IC50 (Plasmodium falciparum [1]) [µM]	selectivity ratio [2]	selectivity ratio [3]	IC50 (MCF7) [µM]	Activity (Plasmodium berghei [4])	IC50 (Plasmodium falciparum [5]) [µM]	Activity (Plasmodium berghei [6])	Activity (Hepatocyte)	Activity (Plasmodium berghei [7])	Activity (Huh-7)	Activity (Plasmodium berghei [8])	Ratio IC50 (Plasmodium falciparum [9])	Ratio IC50 (Plasmodium falciparum [10])
CC(C)=C[C@H](O)C[C@@H](C)[C@H]1CC[C@@]2(C)[C@@H]3[C@@H](O[C@@H]4O[C@H](CO)[C@@H](O)[C@H](O)[C@H]4O)C=C4[C@@H](CC[C@H](O)C4(C)C)[C@]3(C)CC[C@]12C [BALSAMINOSIDE C]	3.4	3.3	7	23.9	Active	7.2							
CC(C)=C[C@H](O)C[C@@H](C)[C@H]1CC[C@@]2(C)[C@@H]3[C@@H](O[C@@H]4O[C@H](CO)[C@@H](O)[C@@H](O)[C@H]4O)C=C4[C@@H](CC[C@H](O)C4(C)C)[C@]3(C)CC[C@]12C (relative stereo) [BALSAMINOSIDE B]	2.9	2.3	4.8	14.2	Active	6.3	Active	Toxic	inactive	Toxic	inactive		
CC(=O)O[C@H]1C=C2[C@@H](CC[C@H](OC(C)=O)C2(C)C)[C@]2(C)CC[C@]3(C)[C@@H]([C@H](C)C[C@H](C=C(C)C)OC(C)=O)CC[C@@]3(C)[C@H]12 [TRIACETYLBALSAMINOL F]	0.8	> 343	> 162	> 133	Active	0.4	Active	Non-toxic	inactive	Non-toxic	inactive	50	22.5
CC(C)=C[C@H](O)C[C@@H](C)[C@H]1CC[C@@]2(C)[C@@H]3[C@@H](O)C=C4[C@@H](CC[C@H](O)C4(C)C)[C@]3(C)CC[C@]12C (relative stereo) [BALSAMINOL F]	18	1.4	1.5	27.3	Active	20	Active	Toxic	inactive	Toxic	inactive		
CO[C@H]1C=C2[C@@H](CC[C@H](O)C2(C)C)[C@]2(C)CC[C@]3(C)[C@@H]([C@H](C)CC(C=C(C)C)O[C@@H]4O[C@H](CO)[C@@H](O)[C@H](O)[C@H]4O)CC[C@@]3(C)[C@H]12 (some centres not stated) [KUGUAGLYCOSIDE A]	3.9	2.9	3.5	13.5		4.7							
CC(C)=C[C@@H](C[C@@H](C)[C@H]1CC[C@@]2(C)[C@@H]3[C@@H](OC(=O)c4ccccc4)C=C4[C@@H](CC[C@H](OC(=O)c5ccccc5)C4(C)C)[C@]3(C)CC[C@]12C)OC(=O)c1ccccc1 [TRIBENZOYLBALSAMINOL F]	57.3	> 2	> 2.3	> 133	Active	68.4							
